Experimental data taken from ChEMBL document CHEMBL2046419, “Antibacterial anthraquinone derivatives from a sea anemone-derived fungus Nigrospora sp” (J Nat Prod, 2012).
Converted amounts (≈) assume the structure as drawn.

Key:
Staphylococcus aureus = test: Antibacterial activity against Staphylococcus aureus ATCC 27154 after 24 hrs by serial dilution technique; assay type: functional; conditions: ATCC 27154, 24 h
A549 = test: Cytotoxicity against human A549 cells by MTT assay; assay type: functional, cell-based
Summary of the method: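 A549 human lung cancer cells, MTT read-out, mitomycin as positive control; IC50 reported in μM.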

Vibrio parahaemolyticus = test: Antibacterial activity against Vibrio parahaemolyticus ATCC 17802 after 24 hrs by serial dilution technique; assay type: functional; conditions: ATCC 17802, 24 h
Micrococcus luteus = test: Antibacterial activity against Micrococcus luteus ATCC 49732 after 24 hrs by serial dilution technique; assay type: functional; conditions: ATCC 49732, 24 h
Bacillus subtilis = test: Antibacterial activity against Bacillus subtilis ATCC 6633 after 24 hrs by serial dilution technique; assay type: functional; conditions: ATCC 6633, 24 h
Vibrio anguillarum = test: Antibacterial activity against Vibrio anguillarum ATCC 19019 after 24 hrs by serial dilution technique; assay type: functional; conditions: ATCC 19019, 24 h
Micrococcus = test: Antibacterial activity against Micrococcus tetragenus ATCC 13623 after 24 hrs by serial dilution technique; assay type: functional; conditions: ATCC 13623, 24 h
Bacillus cereus [1] = test: Antibacterial activity against Bacillus cereus ACCC 11077 after 24 hrs by serial dilution technique; assay type: functional; conditions: ACCC 11077, 24 h
Escherichia coli = test: Antibacterial activity against Escherichia coli ATCC 25922 after 24 hrs by serial dilution technique; assay type: functional; conditions: ATCC 25922, 24 h
Staphylococcus albus = test: Antibacterial activity against Staphylococcus albus ATCC 8799 after 24 hrs by serial dilution technique; conditions: ATCC 8799, 24 h
Bacillus cereus [2] = test: Ratio of ciprofloxacin MIC to compound MIC for Bacillus cereus ACCC 11077; assay type: functional

Row | Structure (SMILES) | MIC (Staphylococcus aureus) [µM] | IC50 (A549) [µM] | MIC (Vibrio parahaemolyticus) [µM] | MIC (Micrococcus luteus) [µM] | MIC (Bacillus subtilis) [µM] | MIC (Vibrio anguillarum) [µM] | MIC (Micrococcus) [µM] | MIC (Bacillus cereus [1]) [µM] | MIC (Escherichia coli) [µM] | MIC (Staphylococcus albus) [µM] | Ratio (Bacillus cereus [2])
1 | COc1cc(O)c2c(c1O)[C@H](O)[C@H]1C[C@](C)(O)[C@H](O)C[C@@H]1C2=O | 25 (≈ 8.11 µg/mL) | > 50 | 12.5 (≈ 4.05 µg/mL) | 25 (≈ 8.11 µg/mL) | 12.5 (≈ 4.05 µg/mL) | 1.56 (≈ 0.506 µg/mL) | 1.56 (≈ 0.506 µg/mL) | 12.5 (≈ 4.05 µg/mL) | 6.25 (≈ 2.03 µg/mL) | > 100 | 
2 | COc1cc(O)c2c(c1O)[C@H](OC)[C@H]1C[C@](C)(O)[C@H](O)C[C@H]1C2=O | 1.56 (≈ 0.528 µg/mL) | > 50 | 25 (≈ 8.46 µg/mL) | > 100 | > 100 | 25 (≈ 8.46 µg/mL) | 0.78 (≈ 0.264 µg/mL) | 50 (≈ 16.9 µg/mL) | 0.78 (≈ 0.264 µg/mL) | > 100 | 
3 | COC1=CC(=O)c2cc3c(c(O)c2C1=O)C[C@](C)(O)[C@H](O)[C@H]3O | 2.5 (≈ 0.801 µg/mL) | 4.56 | 1.25 (≈ 0.4 µg/mL) | 20 (≈ 6.41 µg/mL) | 0.625 (≈ 0.2 µg/mL) | 2.5 (≈ 0.801 µg/mL) | 1.25 (≈ 0.4 µg/mL) | 10 (≈ 3.2 µg/mL) | 2.5 (≈ 0.801 µg/mL) | 5 (≈ 1.6 µg/mL) | 
4 | COC1=CC(=O)c2c(O)c3c(c(O)c2C1=O)C[C@](C)(O)[C@H](OC(C)=O)C3 | > 200 | 5.25 | 0.78 (≈ 0.283 µg/mL) | 100 (≈ 36.2 µg/mL) | 0.78 (≈ 0.283 µg/mL) | 0.0975 (≈ 0.0353 µg/mL) | 0.195 (≈ 0.0707 µg/mL) | 0.0488 (≈ 0.0177 µg/mL) | > 200 | 200 (≈ 72.5 µg/mL) | 25
5 | COC1=CC(=O)c2c(O)c3c(c(O)c2C1=O)C[C@](C)(O)[C@H](OC(C)=O)[C@H]3O | > 200 | 2.72 | > 200 | > 200 | > 200 | > 200 | 3.12 (≈ 1.18 µg/mL) | 3.12 (≈ 1.18 µg/mL) | > 200 | > 200 | 
6 | COc1cc(O)c2c(c1O)C(=O)c1cc(C)c(O)cc1C2=O | > 200 | > 50 | > 200 | > 200 | > 200 | > 200 | > 200 | > 200 | > 200 | > 200 | 
7 | COc1cc(O)c2c(c1OC(C)=O)C(=O)c1cc(C)c(O)cc1C2=O | 100 (≈ 34.2 µg/mL) |  | > 200 | > 200 | > 200 | > 200 | > 200 | > 200 | > 200 | 100 (≈ 34.2 µg/mL) | 
8 | COc1cc(OC(C)=O)c2c(c1O)C(=O)c1cc(C)c(O)cc1C2=O | > 200 |  | > 200 | > 200 | > 200 | > 200 | > 200 | > 200 | > 200 | > 200 | 
9 | COc1cc(O)c2c(c1O)C(=O)c1cc(C)c(OC(C)=O)cc1C2=O | > 200 |  | > 200 | > 200 | 12.5 (≈ 4.28 µg/mL) | > 200 | > 200 | 50 (≈ 17.1 µg/mL) | > 200 | > 200 | 
10 | COc1cc(OC(C)=O)c2c(c1OC(C)=O)C(=O)c1cc(C)c(O)cc1C2=O | > 150 |  | 75 (≈ 28.8 µg/mL) | > 150 | 5 (≈ 1.92 µg/mL) | 4.7 (≈ 1.81 µg/mL) | 9.4 (≈ 3.61 µg/mL) | 37.5 (≈ 14.4 µg/mL) | > 150 | > 150 | 
11 | COc1cc(O)c2c(c1OC(C)=O)C(=O)c1cc(C)c(OC(C)=O)cc1C2=O | > 200 |  | > 200 | 200 (≈ 76.9 µg/mL) | > 200 | > 200 | 200 (≈ 76.9 µg/mL) | > 200 | > 200 | > 200 | 
12 | COc1cc(OC(C)=O)c2c(c1O)C(=O)c1cc(C)c(OC(C)=O)cc1C2=O | > 200 |  | > 200 | > 200 | 50 (≈ 19.2 µg/mL) | > 200 | > 200 | > 200 | > 200 | 50 (≈ 19.2 µg/mL) | 
13 | COc1cc(OC(C)=O)c2c(c1OC(C)=O)C(=O)c1cc(C)c(OC(C)=O)cc1C2=O | > 140 | > 50 | > 140 | 140 (≈ 59.7 µg/mL) | 35 (≈ 14.9 µg/mL) | 140 (≈ 59.7 µg/mL) | > 140 | 140 (≈ 59.7 µg/mL) | > 140 | 70 (≈ 29.8 µg/mL) | 
14 | COc1cc(O)c2c(c1OC(C)=O)C(=O)c1cc(C)ccc1C2=O | > 200 |  | > 200 | > 200 | > 200 | > 200 | > 200 | > 200 | > 200 | > 200 | 
15 | COc1cc(O)c2c(c1O)C(=O)C1=C(C[C@@H](O)[C@@](C)(O)C1)C2=O | 3.12 (≈ 0.999 µg/mL) |  | 3.12 (≈ 0.999 µg/mL) | 200 (≈ 64.1 µg/mL) | 3.12 (≈ 0.999 µg/mL) | 3.12 (≈ 0.999 µg/mL) | 3.12 (≈ 0.999 µg/mL) | 3.12 (≈ 0.999 µg/mL) | 1.56 (≈ 0.5 µg/mL) | 3.12 (≈ 0.999 µg/mL) | 
16 | COc1cc(O)c2c(c1O)[C@H](O)[C@H]1C[C@](C)(O)[C@H](O)[C@@H](O)[C@@H]1C2=O [9ALPHA-HYDROXYHALOROSELLINIA A] | 0.78 (≈ 0.265 µg/mL) | 41.5 | 3.12 (≈ 1.06 µg/mL) | > 100 | 12.5 (≈ 4.25 µg/mL) | 3.12 (≈ 1.06 µg/mL) | 3.12 (≈ 1.06 µg/mL) | 12.5 (≈ 4.25 µg/mL) | 1.56 (≈ 0.531 µg/mL) | > 100 | 
17 | COc1cc(O)c2c(c1O)C(=O)c1cc(C)ccc1C2=O [AUSTROCORTIRUBIN] | > 200 | > 50 | > 200 | > 200 | > 200 | > 200 | > 200 | > 200 | > 200 | > 200 | 
18 | COC1=CC(=O)c2c(O)c3c(c(O)c2C1=O)C[C@](C)(O)[C@H](O)[C@H]3O [BOSTRYCIN] | 1.56 (≈ 0.525 µg/mL) |  | 3.12 (≈ 1.05 µg/mL) | 100 (≈ 33.6 µg/mL) | 3.12 (≈ 1.05 µg/mL) | 0.39 (≈ 0.131 µg/mL) | 3.12 (≈ 1.05 µg/mL) | 3.12 (≈ 1.05 µg/mL) | 1.56 (≈ 0.525 µg/mL) | 3.12 (≈ 1.05 µg/mL) | 
19 | O=C(O)c1cn(C2CC2)c2cc(N3CCNCC3)c(F)cc2c1=O [CIPROFLOXACIN] | 0.156 (≈ 0.0517 µg/mL) |  | 0.078 (≈ 0.0258 µg/mL) | 2.5 (≈ 0.828 µg/mL) | 0.312 (≈ 0.103 µg/mL) | 0.078 (≈ 0.0258 µg/mL) | 0.039 (≈ 0.0129 µg/mL) | 1.25 (≈ 0.414 µg/mL) | 0.156 (≈ 0.0517 µg/mL) | 0.312 (≈ 0.103 µg/mL) | 
20 | CO[C@@]12[C@H](COC(N)=O)C3=C(C(=O)C(C)=C(N)C3=O)N1C[C@@H]1N[C@@H]12 [MITOMYCIN] |  | 3 |  |  |  |  |  |  |  |  | 
21 | COC1=CC(=O)c2c(cc3c(c2O)C[C@@H](O)[C@@](C)(O)C3)C1=O [NIGROSPORIN B] | 1.25 (≈ 0.38 µg/mL) | 3.32 | 0.625 (≈ 0.19 µg/mL) | 10 (≈ 3.04 µg/mL) | 0.312 (≈ 0.0949 µg/mL) | 1.25 (≈ 0.38 µg/mL) | 0.625 (≈ 0.19 µg/mL) | 0.312 (≈ 0.0949 µg/mL) | 1.25 (≈ 0.38 µg/mL) | 2.5 (≈ 0.761 µg/mL) | 
